PMC2764298 (Biochemical and biophysical research communications, 2009)

Columns and labels:
P-gp [1] = molecular target: T1, P-gp (Homo sapiens, UniProt P08183); assay: rhodamine 123 accumulation assay by flow cytometry in MCF-7/DX1 cells; type: cell-based
In short: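 P-gp-overexpressing MCF-7/DX1 breast adenocarcinoma cells, maintained with 1 µM doxorubicin. 125,000 cells in suspension loaded with 0.5 µg/mL (1.3 µM) rhodamine 123, alone or with test compound, 30–40 min, 37°C. Pelleted, then re-incubated 30–40 min, 37°C in fresh medium with test compound or 1 µM GF120918. Resuspended in ice-cold PBS pH 7.4; 488 nm laser, 530 band-pass (FL1), 10,000 cells/point. IC50 fitted from concentration series.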

P-gp [2] = molecular target: T1, P-gp; assay: [3H]daunomycin radioactive substrate accumulation assay in MCF-7/DX1 cells; type: cell-based; conditions: read-out: IC50, cellular accumulation of [3H]daunomycin, [3H]daunomycin 0.25 µCi/mL, scintillation counting
P-gp ATPase activity = P-gp ATPase activity (Homo sapiens, UniProt P08183); assay: P-gp ATPase assay, crude High Five insect cell membranes; type: biochemical; conditions: Pi release
P-gp ATPase activity, sequence (P08183 whole entry): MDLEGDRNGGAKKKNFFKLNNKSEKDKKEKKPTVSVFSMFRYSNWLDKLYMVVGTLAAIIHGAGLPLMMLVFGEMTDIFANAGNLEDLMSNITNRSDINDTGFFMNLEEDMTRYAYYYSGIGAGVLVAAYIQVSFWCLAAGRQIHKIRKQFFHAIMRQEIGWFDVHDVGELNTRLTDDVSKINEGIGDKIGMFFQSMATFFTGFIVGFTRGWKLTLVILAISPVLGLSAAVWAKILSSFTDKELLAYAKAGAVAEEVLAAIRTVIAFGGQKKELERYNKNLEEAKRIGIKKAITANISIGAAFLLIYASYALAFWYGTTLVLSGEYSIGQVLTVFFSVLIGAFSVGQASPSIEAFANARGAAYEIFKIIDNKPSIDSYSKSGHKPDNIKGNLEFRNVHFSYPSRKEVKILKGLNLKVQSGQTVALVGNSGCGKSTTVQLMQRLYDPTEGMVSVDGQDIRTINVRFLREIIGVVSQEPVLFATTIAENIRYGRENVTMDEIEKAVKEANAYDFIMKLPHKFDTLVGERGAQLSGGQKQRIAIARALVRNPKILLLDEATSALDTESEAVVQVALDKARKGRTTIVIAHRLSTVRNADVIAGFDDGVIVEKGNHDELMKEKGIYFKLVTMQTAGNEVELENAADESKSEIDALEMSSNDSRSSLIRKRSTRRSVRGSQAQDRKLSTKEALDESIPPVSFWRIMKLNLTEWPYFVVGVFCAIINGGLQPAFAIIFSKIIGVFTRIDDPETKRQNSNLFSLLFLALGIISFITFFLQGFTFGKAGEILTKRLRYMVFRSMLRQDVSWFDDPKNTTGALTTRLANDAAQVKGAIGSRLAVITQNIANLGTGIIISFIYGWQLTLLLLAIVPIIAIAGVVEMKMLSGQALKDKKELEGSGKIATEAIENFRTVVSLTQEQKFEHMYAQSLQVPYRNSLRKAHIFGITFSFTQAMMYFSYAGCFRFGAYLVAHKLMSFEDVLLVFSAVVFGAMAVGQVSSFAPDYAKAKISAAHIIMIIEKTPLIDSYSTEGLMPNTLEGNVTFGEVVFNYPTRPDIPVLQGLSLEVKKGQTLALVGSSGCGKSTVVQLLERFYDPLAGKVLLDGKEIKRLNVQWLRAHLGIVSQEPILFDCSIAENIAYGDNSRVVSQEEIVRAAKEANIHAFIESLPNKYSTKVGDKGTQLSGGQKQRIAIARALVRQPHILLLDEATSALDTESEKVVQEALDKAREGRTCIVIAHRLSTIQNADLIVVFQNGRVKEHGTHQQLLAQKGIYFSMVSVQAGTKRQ

T1 sequence (P08183 whole entry): as above

SMILES	IC50 (P-gp [1])	IC50 (P-gp [2])	more active than the known P-gp inhibitor GF120918 (rhodamine 123 accumulation) (P-gp [1]; MCF-7/DX1 cells, both at 1 µM)	effect on P-gp ATPase activity at low concentrations (P-gp ATPase activity; Gal-2 < 1 µM)	effect on P-gp ATPase activity at higher concentrations (P-gp ATPase activity; Gal-2 > 5 µM)
COc1ccc2c3c1O[C@H]1C[C@@H](O)C=C[C@@]31CCN(C)C2 [galantamine, reference compound]	> 100 µM	–	–	–	–
COc1ccc2c3c1O[C@H]1C[C@@H](OC(=O)CCCCCCCCC(=O)O[C@H]4C=C[C@@]56CCN(C)Cc7ccc(OC)c(c75)O[C@H]6C4)C=C[C@@]31CCN(C)C2 [Gal-2]	–	2 ± 0.4 µM	approximately 20%	stimulated ATPase activity	ATPase stimulation was found to decrease in a concentration-dependent manner
